Rows were chosen to be rich in hits. Some 3.5% of all compounds tested hit in one or more screens of this group.
RGS4 pot = potentiators or activators of RGS4. HEK293 M3R/inducible RGS4, carbachol calcium flux Fluo4; stronger effect = lower value. B-score at 10 µM. 0.92% of 310,000 active;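 active = B-score of the integrated calcium signal more than 4 SD below the library mean, with starting fluorescence not abnormally high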;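 also: negative B-score means reduced calcium response which marks RGS4 activation or potentiation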
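Reagent: ECmax carbachol challenge; Test system: M3R-expressing HEK293 line, RGS4 induced by doxycycline; Schedule: overnight RGS4 induction, 30 min dye load 37 °C, 20 min compound RT; Detection: calcium dye Fluo4 fluorescence; Read-out: Agonist-evoked peak-minus-minimum fluorescence over baseline, integrated ratio, B score.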
MrgX1 PAM = human MrgX1 positive allosteric modulation, primary screen; MrgX1-HEK293, Fluo-4 calcium flux, FDSS; stronger effect = higher value; B-score at 10 µM; Q96LB2; 0.63% of 310,000 active; AID 588675;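 active = plate-corrected calcium response at least 3 library SD above typical, normal starting fluorescence, not activating the receptor alone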;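 also: compound read alongside a low EC10 to EC30 dose of BAM8-22 agonist; peak minus trough fluorescence over baseline measured at the second addition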
Target sequence (Q96LB2 whole entry, looked up): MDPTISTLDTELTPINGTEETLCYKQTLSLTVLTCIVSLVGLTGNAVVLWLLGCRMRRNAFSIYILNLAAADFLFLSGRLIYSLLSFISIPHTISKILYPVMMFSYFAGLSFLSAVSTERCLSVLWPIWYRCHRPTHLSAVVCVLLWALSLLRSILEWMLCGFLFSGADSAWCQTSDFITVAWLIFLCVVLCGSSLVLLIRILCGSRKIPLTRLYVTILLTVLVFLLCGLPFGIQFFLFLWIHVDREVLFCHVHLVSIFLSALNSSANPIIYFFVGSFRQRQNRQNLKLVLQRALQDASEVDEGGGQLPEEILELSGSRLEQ
MrgX1 agonist = agonists of human MrgX1 receptor | Q96LB2 | MrgX1-HEK293 cells, Fluo-4 calcium fluorescence, agonist mode; stronger effect = higher value | B-score at 10 µM | 0.44% of 310,000 active | AID 588627;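 active = calcium response B-score plate-corrected fluorescence ratio at least 3 library SD, with starting fluorescence B-score inside 5 SD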
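Test system: HEK293 cells stably expressing human MrgX1 receptor; Input: fifteen thousand cells per well; Dosing: compound delivered in addition one of three; Schedule: overnight seeding, then 1 h dark dye loading; Technique: Fluo-4 NW calcium fluorescence; Measure: B-scored fluorescence response ratio; Controls: positive and negative controls per plate.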
MrgX1 antagonist = antagonists of human MrgX1 receptor; MRGX1-HEK293 calcium flux, Fluo-4, BAM8-22 antagonism; stronger effect = lower value; B-score at 10 µM; 1.3% of 310,000 active; AID 588676;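 active = calcium-response B-score plate-corrected more than 3 library SD below zero, starting fluorescence within 5 deviations, no agonist response on first addition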;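 also: peak minus trough fluorescence over baseline after final BAM8-22 challenge near maximal dose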
RGS4 block = inhibitors of human RGS4; P49798; HEK293 M3R/RGS4 inducible, Fluo-4 calcium flux; stronger effect = higher value; triggered by carbachol at its EC20; B-score at 10 µM; 0.45% of 310,000 active; AID 463165;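 active = B-score, a plate-corrected calcium signal, over three deviations above library mean, with baseline fluorescence within five deviations of library mean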;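 also: RGS4 expression induced by doxycycline in cells with stable M3 receptor; B-score is computed from the integrated fluorescence ratio over baseline after carbachol; higher B-score means a larger calcium signal and so more RGS4 inhibition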
Target sequence (P49798 whole entry, looked up): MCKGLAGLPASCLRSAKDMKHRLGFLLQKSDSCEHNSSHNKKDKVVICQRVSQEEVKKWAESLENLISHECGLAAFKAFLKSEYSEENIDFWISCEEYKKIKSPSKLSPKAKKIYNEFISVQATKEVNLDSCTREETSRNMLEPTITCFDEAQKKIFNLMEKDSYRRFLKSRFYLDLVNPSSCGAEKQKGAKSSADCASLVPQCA
* marks the source's active call; other numbers are inactive results; i = inactive; · = no result shown; ! = a repeat was not active.

SMILES	RGS4 pot	MrgX1 PAM	MrgX1 agonist	MrgX1 antagonist	RGS4 block
CCCc1nn2c(N)c(/C=C3\C=Nc4ccccc43)c(=O)nc2s1	i	16.4*!	i	i	i
COc1ccc(-c2csc(NC(=O)C3CSC4(C)CCC(=O)N34)n2)c(OC)c1 (centres undefined)	i	i	i	i	i
CSc1nc(-c2ccccc2)nn1C(=O)c1ccccc1	i	i	i	i	i
Cc1cn([C@H]2C=C[C@@H](CO)O2)c(=O)[nH]c1=O	i	9.41*	i	i	i
Cc1ccc(S(=O)(=O)/N=C2\CN(C)C(=O)N2C)cc1	i	i	i	i	i
O=C1OC[C@H](Cc2ccc3c(c2)OCO3)/C1=C\c1ccc2c(c1)OCO2	i	i	i	-4.59*	i
CCOc1ccc(C(=O)Nc2ccc(C(=O)N3CCOCC3)cc2)c(OCC)c1	i	i	i	i	i
Cc1ccc(C)c(NC(=S)NC(NC(=O)N(C)C)C(Cl)(Cl)Cl)c1 (centres undefined)	i	i	i	i	i
Cc1ccc(-c2nc(=S)c3c(n2CC2CCCO2)CC(C)(C)OC3)cc1 (centres undefined)	i	i	i	i	i
Cn1c(N)c(-c2ccccc2)c2ccc([N+](=O)[O-])cc2c1=O	i	i	29.8*	i	i
CCc1nnc(NC(=O)c2cc(C)nc3ccccc23)s1	i	i	i	i	i
O=C(NCCc1ccccc1)c1ccc2nc(-c3ccco3)c(-c3ccco3)nc2c1	i	i	i	-7.87*	i
COc1ccc(OCc2cc(C(=O)NCC3CCCCO3)no2)c(Cl)c1 (centres undefined)	i	i	i	i	i
NC(=O)C1CCN(C2=C(Cl)C(=O)c3ccccc3C2=O)CC1	i	i	29.9*	i	i
FCCCOc1ccc(/C=N/OCc2ccc(Cl)cc2Cl)cc1	i	i	i	-5.5*	i
CCCn1nnc(NCc2ccc(OCc3cccs3)c(OC)c2)n1	i	i	i	i	i
COc1ccccc1N1C(=N)S/C(=C\c2ccc(-c3ccccc3C(=O)O)o2)C1=O	i	11.3*	i	i	i
C#CCOCCOCCOCCNc1nc(N2CCN(C(=O)CCCCCCCCCCNC(=O)[C@H](CCCCN)n3cc(CCCC(=O)O)nn3)CC2)nc(N2CCN(C(=O)CCCCCCCCCCNC(=O)[C@H](CCCN=C(N)N)n3cc(C[C@@H](C)CC)nn3)CC2)n1	·	i	39.7*	i	·
CC1CN(C(=O)COC(=O)c2cc(Cl)ccc2[N+](=O)[O-])CC(C)O1 (centres undefined)	i	i	i	-4.78*	i
CCOC(=O)C1=CN(c2cccc(F)c2)C=C(C(=O)OCC)C1c1cc(OC)c(O)c([N+](=O)[O-])c1	i	i	i	i	i
O=C(c1ccc2nccnc2c1)N1CCCC(Nc2ccc(F)c(F)c2)C1 (centres undefined)	i	i	i	i	i
Cn1cc(S(=O)(=O)CC(=O)Nc2ccc3c(c2)OCCO3)c2ccccc21	i	i	i	i	i
O=C(CN1C(=O)NC2(CCCCC2)C1=O)Oc1ccc2c(C(F)(F)F)cc(=O)oc2c1	i	i	i	i	i
CC(C)c1ccc(C(O)P(=O)(OC2CCCCC2)OC2CCCCC2)cc1 (centres undefined)	i	i	i	i	i
O=C(Nc1ccccc1N(C(=O)c1ccco1)S(=O)(=O)c1cccs1)c1ccco1	i	11.5*	i	i	i
SMILES	RGS4 pot	MrgX1 PAM	MrgX1 agonist	MrgX1 antagonist	RGS4 block
CC(C)[N+](C)(CCOC(=O)C1c2ccccc2Oc2ccccc21)C(C)C	-8.51*	i	i	i	i
Cc1ccc(-c2nc(=S)c3c(n2Cc2ccco2)CC(C)(C)OC3)cc1	i	i	i	-6.03*	i
CCCNC(=O)COc1coc(CN2CCN(c3ccccc3OC)CC2)cc1=O	i	i	i	i	i
CC(=O)Oc1ccc(N2C(=O)C3C(C2=O)C(C(=O)c2ccc(Cl)cc2)N2CCCC32)cc1 (centres undefined)	i	i	29.9*	i	i
COc1ccc(C(=O)NNC(=S)NC(=O)c2ccc(Br)o2)cc1OC	i	i	52.7*	i	i
CNC[C@H](Cc1ccccc1)NC[C@@H](Cc1cccc2ccccc12)NCCc1ccc(C)cc1	-8.2*	i	i	i	i
Cc1c(NS(=O)(=O)c2ccc(N(C)C3CCCCC3)c([N+](=O)[O-])c2)c(=O)n(-c2ccccc2)n1C	i	i	i	i	i
CCc1cccc(NC(=O)c2cc(OC)c(OC)c(OC)c2)c1	i	i	i	i	i
O=S1(=O)N=C(N2CCc3ccccc3C2)c2ccccc21	-7.41*	i	i	i	i
COc1cc(OC)c(C(=O)NC23CC4CC(CC(C4)C2)C3)cc1OC	i	i	i	i	i
CCn1cc(C(=O)NC2CC(C)(C)Cc3c2cnn3-c2cccc(F)c2)cn1 (centres undefined)	i	i	i	i	i
CCn1c(C)nc2cc(C(=O)NNC(=O)Nc3ccc(Cl)cc3)ccc21	i	i	i	i	i
COc1ccc2c(c1)C(c1ccc(C)o1)=NNC(c1ccccc1)=N2	i	i	i	-8.37*	i
CCCCN(C(=O)C(C)Oc1cccc(Cl)c1)c1c(N)n(CCC)c(=O)[nH]c1=O (centres undefined)	i	i	i	-5.11*	i
O=C1S/C(=C\c2ccc(N3CCOCC3)o2)C(=O)N1Cc1c(F)cccc1Cl	i	i	56.2*	i	i
C=C(C)CNC(=S)N/N=C(\C)c1ccc(Cl)s1	i	i	i	-6.07*	i
COc1ccc(NC(=O)COC(=O)C2CCC2)cc1Cl	i	i	i	i	i
COc1ccc(-n2c(C)cc(/C=C(\C#N)C(=O)NCc3ccco3)c2C)cc1	i	i	i	-4.86*	i
COc1ccc(N/C=C2\C(=O)CCc3c2oc2cc(Cl)c(O)c(Cl)c32)cc1	i	i	i	-4.99*	i
CCN(C(=O)COC(=O)CSc1ccc(C)c(C)c1)C1CCS(=O)(=O)C1 (centres undefined)	i	i	i	i	i
O=C(Cn1ccnc1[N+](=O)[O-])NCc1ccccc1	-7.65*	i	i	i	i
CCN(CC1CCCN(CCc2cccc(F)c2)C1)C(=O)c1cc(C)oc1C (centres undefined)	i	i	i	i	i
CCCCCNC(=O)C1CC=CCC1C(=O)O (centres undefined)	i	i	i	i	i
